Test results: ChEMBL document CHEMBL1125133, “Benzodiazepine receptor binding activity of 9-(1-phenylethyl)purines” (J Med Chem, 1990)

Assays:
[1] = target: GABA-A receptor; anion channel; test: Inhibitory concentration against specific binding of [3H]diazepam to Benzodiazepine receptor in rat brain; assay type: tissue-based
Rattus norvegicus = organism: Rattus norvegicus; test: Percent change in conflict responding in Long-Evans rats; assay type: functional
In short: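 Long-Evans rats on a modified Geller–Seifter conflict schedule. Dosed by oral gavage at 25 mg/kg as a 0.5% methylcellulose suspension, with chlordiazepoxide at 20 mg/kg. Read-out is percent change in conflict responding, mean ±.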

[2] = target: T1, GABA-A receptor; anion channel (Rattus norvegicus) (UniProt O09028+P15431+P18506+P18508+P19969+P20236+P23574+P23576+P28471+P28473+P30191+P62813+P63079+P63138+Q91ZM7+Q9ES14); test: Inhibition of [3H]-diazepam binding to rat brain GABA-A benzodiazepine receptor at 100 uM
[3] = target: T1, GABA-A receptor; anion channel (Rattus norvegicus); test: Inhibition of [3H]diazepam binding to rat brain GABA-A Benzodiazepine receptor at 100 uM

Structure (SMILES)	IC50 [1]	Change (Rattus norvegicus)	further results
C[C@H](c1ccccc1)n1cnc2c(N(C)C)ncnc21	100 µM	–	–
C[C@@H](c1ccccc1)n1cnc2c(N(C)C)ncnc21	–	5%	–
CN(C)c1ncnc2c1ncn2Cc1cccc(O)c1	–	2%	–
CC(=O)Oc1cccc(Cn2cnc3c(N(C)C)ncnc32)c1	–	2%	–
CSc1ncnc2c1ncn2Cc1ccccc1	–	13%	–
CC(=O)Oc1cccc(C(C)n2cnc3c(N(C)C)ncnc32)c1 (racemic)	0.38 µM	–	–
CC(c1cccc(N)c1)n1c(Br)nc2c(N(C)C)ncnc21 (racemic)	0.52 µM	5%	–
CC(=O)Oc1cccc(C(C)n2cnc3c(O)ncnc32)c1 (racemic)	–	–	inhibition [2]: 68%
CC(c1cccc(O)c1)n1cnc2c(S)ncnc21 (racemic)	–	–	inhibition [3]: 64%

More lines, main results first:

IC50 [1]	Structure (SMILES)	Change (Rattus norvegicus)	further results
2.2 µM	CC(c1cccc(O)c1)n1cnc2c(O)ncnc21 (racemic)	–	–
0.48 µM	CC(c1cccc(O)c1)n1cnc2c(N(C)C)ncnc21 (racemic)	-7%	–
1.7 µM	CSc1ncnc2c1ncn2C(C)c1cccc(OC(C)=O)c1 (racemic)	–	–
0.16 µM	CC(c1cccc(N)c1)n1cnc2c(N(C)C)ncnc21 (racemic)	-22%	–
1.2 µM	CSc1ncnc2c1ncn2C(C)c1cccc(O)c1 (racemic)	–	–
